Ba/F3 V617F tox = reduced viability of JAK2V617F-dependent Ba/F3 cells, primary screen, JAK2V617F inhibitor project, cell-based, Ba/F3 EpoR-JAK2V617F, luminescence; ATP luminescence; inhibition, % at 5.6 µM; 220,000 compounds, 1.1% hits;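 active = inhibition above the campaign mean plus 3 SD over all tested compounds, cut at about 24% in these data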;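 also: cytokine-independent growth of Ba/F3 cells driven by EpoR plus mutant JAK2; 0% = DMSO-treated cells and 100% = JAK inhibitor I control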
IEC-6 tox = cytotoxicity in IEC-6 intestinal epithelial cells, primary screen, cytotoxicity control for KLF5 inhibitor project, cell-based, luminescence | inhibition, % at 5 µM | IEC-6 cytotoxicity, luminescence viability | 290,000 compounds, 0.78% hits | AID 1825, 2009;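 also: 0% = plate median of test compound wells and 100% = cytotoxic reference compound wells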
APP transl inh = inhibitors of APP translation via 5'UTR reporter, primary screen, APP 5'UTR luciferase, SH-SY5Y cells; inhibition, % at 2 µM; AID 1285, 2008; SH-SY5Y APP 5'UTR-luciferase reporter, luminescence; 190,000 compounds, 0.82% hits;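 active = inhibition above a set limit, derived from the sample mean plus 3 SD, cut at about 45% in these data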
BaF3 tox = parental Ba/F3 cell viability inhibition, counter-screen for JAK2V617F inhibitor project, murine pro-B, CellTiter-Glo luminescence; CellTiter-Glo ATP luminescence; inhibition, % at 5.6 µM; 220,000 compounds, 1.1% hits; AID 1486, 2009;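 active = inhibition above a per-campaign cutoff, the mean inhibition of all tested compounds plus 3 SD, cut at about 27% in these data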;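 also: 0% = DMSO wells and 100% = JAK Inhibitor I control wells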
bCat nuc transl = modulators of beta-catenin nuclear translocation, primary screen, imaging, HeLa cells, immunofluorescence, high-content; nuclear translocation activity, % at 5 µM; 190,000 compounds, 0.3% hits;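 active = nuclear translocation activity above 50% at 5 µM, with a well cell count of 50 or more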;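 also: per-cell ratio of nuclear to cytoplasmic median beta-catenin stain intensity; plate controls were DMSO negative control for no effect and GSK-3 inhibitor IX positive control for full effect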
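Test system: human HeLa cell line; Doses: 5 µM primary, 0.02–20 µM confirmation; Incubation: 24 h compound exposure, 37°C; Detection: beta-catenin immunofluorescence imaging with DAPI; Read-out: beta-catenin nuclear/cytoplasmic ratio, % activation.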
MT stabilizer = microtubule stabilizers in HeLa cells, primary screen, imaging, high-content imaging | HeLa tubulin immunostaining HCS, 24 h; share of cells brighter than vehicle mean+2SD | % tubulin-high responders, % at 10 µM | 200,000 compounds, 0.83% hits | AID 2205, 2009;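 active = plate Z-score above 3 for both tubulin-high and condensed-nucleus cell shares, with cell loss under 80%, at 10 µM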;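 also: anti alpha tubulin signal scored within the nucleus-defined area of each cell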
IEC-6 cytotox cf = cytotoxic compounds in IEC-6 epithelial cells, confirmation, cytotoxicity control, cell-based, luminescence; inhibition, % at 5 µM; 1,900 compounds, 63% hits; IEC-6 rat intestinal epithelial viability; shares compounds with IEC-6 tox;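 also: 0% = vehicle and 100% = reference cytotoxic drug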
* marks the source's active call; other numbers are inactive results; · = no result shown. Compounds with a hit are over-represented: about 2.2% of the library has one in this group of screens. Rule as the data show it, unless noted: active = inhibition above about 22%; inactive = the rest.

SMILES | Ba/F3 V617F tox | IEC-6 tox | APP transl inh | BaF3 tox | bCat nuc transl | MT stabilizer | IEC-6 cytotox cf
Cc1ccc2sc(N(CCCN(C)C)C(=O)CCS(=O)(=O)c3ccccc3)nc2c1C | · | 24* | · | · | · | · | 5
CC(C)OC(=O)c1cc2c(ccn2C)n1CC(=O)N1CCC(Cc2ccccc2)CC1 | 5 | 40* | 4 | 8 | 2 | 3 | 7
C=CCOC(=O)c1[nH]c2c(c1C)C(=O)CC(c1ccco1)C2 (centres undefined) | 82* | 89* | 96* | 84* | 89* | 11 | 56*
C/C(=N\NC(N)=S)c1ccc2c(c1)OCCO2 | -1 | -6 | · | 4 | 1 | · | ·
CN1/C(=C\C(=O)c2cccnc2)C(C)(C)c2ccccc21 | -1 | 0 | -34 | 7 | 1 | 2 | ·
COc1ccccc1C(=O)Nc1nnc(CCc2ccccc2)s1 | · | 44* | · | · | · | · | 56*
NC1=NC(c2ccc(Cl)cc2)C(C(=O)c2ccccc2)N1 (centres undefined) | -3 | 2 | · | 0 | -1 | · | ·
CSc1nc(N(C)NC(=O)c2ccccc2)c2ccccc2n1 | 69* | 78* | 96* | 69* | 54* | 33* | 55*
C#Cc1ccc([C@@H]2C=C(C(=O)OCC=C)O[C@H](OCc3ccc(CO)cc3)C2)cc1 | -1 | -1 | -27 | -1 | 0 | 4 | ·
Cc1c(C(=O)N2CCOCC2)[nH]c2c1C(=O)CC(c1ccccc1Cl)C2 (centres undefined) | 85* | 60* | 85* | 84* | · | 41* | 48*
Cc1cc(C)nc(-n2nc(C)cc2NC(=O)c2cccc(S(=O)(=O)N(C)C)c2)n1 | · | · | · | · | -7 | · | ·
O=C(CCN1C(=O)/C(=C/c2ccccc2Cl)SC1=S)NCCc1ccc(O)cc1 | · | 9 | · | · | · | · | ·
CC(C)c1ccc(C(C(=O)NC2CCCCC2)N(C(=O)c2ccccn2)c2cccnc2)cc1 (centres undefined) | -2 | 1 | 0 | 7 | -3 | 2 | ·
CCCOc1ccc(S(=O)(=O)n2cc(F)c(=O)[nH]c2=O)cc1 | · | 44* | · | · | · | · | 7
CCOC(=O)Cn1nc(C)c(NC(=O)COc2ccccc2[N+](=O)[O-])c1C | -1 | 4 | 19 | -1 | -2 | 2 | ·
CNC(=O)c1ccc(S(=O)(=O)c2ccc(Cl)cc2)c(NC(C)=O)c1 | · | -1 | · | · | · | · | ·
COc1ccccc1-c1cc(C(=O)NC2CCN(C)CC2)c2ccc(Cl)c(C)c2n1 | · | 30* | · | · | · | · | -3
COc1ccnc(Oc2ccc(F)cc2)c1C(=O)N/C=N/OCc1cccc(F)c1 | 9 | 0 | 19 | 12 | -1 | 5 | ·
CC(C(=O)O)N1CCCCC1 (centres undefined) | 2 | -2 | · | 4 | 2 | · | ·
Cc1cc2nc(C)c(Cl)c(=O)n2[nH]1 | -3 | 2 | -5 | -4 | 1 | 6 | ·
COc1ccc(NS(=O)(=O)c2c(C)cc(C)cc2C)cn1 | · | 1 | · | · | · | · | ·
CCCCC#Cc1ccccc1CC(=O)Nc1ccccc1 | -3 | -4 | 8 | 5 | -1 | 5 | ·
O=C(Nc1ccc(Cl)cc1F)C1CCN(S(=O)(=O)c2cccc3nonc23)CC1 | · | 4 | · | · | · | · | ·
NC1=C(Br)C(=O)c2ccccc2C1=O | 5 | 29* | · | -1 | 1 | · | 12
COc1ccc(/C=N/Nc2nnc(C)n2N)cc1OC | 7 | 102* | -3 | 11 | 0 | · | 4
SMILES | Ba/F3 V617F tox | IEC-6 tox | APP transl inh | BaF3 tox | bCat nuc transl | MT stabilizer | IEC-6 cytotox cf
O=C(Nc1ccccc1)c1nnsc1S(=O)c1ccc(Cl)cc1 (centres undefined) | -2 | 6 | 0 | -4 | 0 | 2 | ·
COc1cccc(CN(C)Cc2cc(=O)oc3c(C)c(C)ccc23)c1 | · | 61* | · | · | · | · | 39*
O=C(O)c1nn(CCOc2c(Cl)cccc2Cl)c(=O)c2ccccc12 | · | 40* | · | · | · | · | 18
CCOC(=O)c1nc(Nc2ccc(N3CCC(C)CC3)cc2)c2ccccc2n1 | -2 | 1 | 3 | 0 | 0 | 4 | ·
Cc1ccc(CONC(=O)c2ccc(OC(F)F)cc2)cc1 | 3 | 6 | 4 | 11 | -4 | 2 | ·
CCCCNc1cc(=O)oc2ccccc12 | 1 | -5 | 6 | 3 | -2 | 2 | ·
Cc1ccc2nc(-c3ccc4c(c3)OCCO4)cn2c1 | 81* | 75* | · | 79* | 56* | · | 61*
Cc1cc(C)c2c(N)c(C(=O)c3ccccc3)sc2n1 | -1 | 0 | · | -1 | 1 | · | ·
Cc1c(Cl)cccc1NC(=S)N1CCC(N(C)CC2CCCO2)CC1 (centres undefined) | -3 | 5 | 9 | 3 | 1 | 1 | ·
Cc1ccc(Nc2nc(N3CCOCC3)nc(N3CCOCC3)n2)cc1C | · | 84* | · | · | · | · | 88*
CC1(C)C2CC=C(/C=N/NC(=S)Nc3cccnc3)C1C2 (centres undefined) | -2 | -6 | -18 | 4 | 1 | 11 | ·
CCOC(=O)N/N=C/c1ccccc1F | 2 | 4 | -48 | 2 | 2 | 3 | ·
Oc1cccc(Nc2c3ccccc3nc3ccccc23)c1 | · | 35* | · | · | · | · | 36*
Cc1ccc(Oc2nc(-c3cccnc3)nc3ccccc23)c([N+](=O)[O-])n1 | -2 | -3 | 26 | 6 | -3 | 4 | ·
CCCC(=O)Nc1nc2ccc(NC(=O)c3ccccc3F)cc2s1 | 82* | 75* | 76* | 80* | 6 | 34* | 55*
NNC(=O)c1cc2sccc2s1 | 80* | 63* | · | 78* | -3 | · | 6
Cc1ccc2ccc3ccc(C)nc3c2n1 | · | 91* | · | · | · | · | 37*
Cc1ccc(Cn2nnnc2CN2CCC(c3nc4ccc(Cl)cc4[nH]3)CC2)cc1 | 92* | 88* | 68* | 82* | 0 | 3 | 54*
COc1ccccc1C(NC(C)=O)c1cc(Cl)c2cccnc2c1O (centres undefined) | · | 61* | · | · | · | · | 43*
Cc1c(O)ccc2c(CN(C)Cc3ccccc3)cc(=O)oc12 | -2 | 58* | · | 2 | 0 | · | 15
CN1CC(=O)N2C(c3cccc([N+](=O)[O-])c3)c3[nH]c4ccccc4c3C[C@H]2C1=O (some centres undefined) | · | 34* | · | · | · | · | 14
COC(=O)COc1ccc(NC(=O)C(c2ccccc2)c2ccccc2)cc1 | · | 25* | · | · | · | · | 0
CCn1cc(C(=O)O)c(=O)c2cc(OC)ccc21 | -1 | -4 | 5 | 4 | 0 | 4 | ·
O=[N+]([O-])c1ccc(O)c(-c2cc(C(F)(F)F)nc(-c3ccccc3)n2)c1 | · | 13 | · | · | · | · | ·
CC1=CC(=C2C(=O)c3ccccc3C2=O)C=C(C)O1 | -1 | -1 | -11 | 3 | -2 | 6 | ·

Source: PubChem BioAssay
